Data published in ChEMBL document CHEMBL5046273, “Development of a Novel, Small-Molecule Brain-Penetrant Histone Deacetylase Inhibitor That Enhances Spatial Memory Formation in Mice” (J Med Chem, 2022).

What was measured:
[1] = Drug uptake in BALB/c mouse hippocampus at 20 to 40 mg/kg, ip measured after 10 mins by mass spectroscopy method; type: ADME, organism-based; conditions: in vivo, dose 20-40 mg/kg
How it was run: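 BALB/c mice were dosed i.p.: 20 mg/kg with brains taken at 10 min (two mice), or 40 mg/kg with brains taken at 10 and 30 min. Dorsal hippocampus was dissected on wet ice, extracted in acetonitrile and analysed by LC–MS/MS in MRM mode (m/z 485 [M+Na+] transitions) against a 4,5-diphenylimidazole internal standard.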

[2] = Half life in Swiss Webster mouse brain at 40 mg/kg, ip by LC-MS/MS analysis; type: ADME, organism-based; conditions: in vivo
How it was run: (§1)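 Single i.p. dose of 40 mg/kg in Swiss Webster mice; blood, brain and liver taken at several time points. Tissues homogenized in acetonitrile, centrifuged, spin-filtered, dried and reconstituted, with 4,5-diphenylimidazole as instrument standard. Quantified by LC–MS/MS on a C18 column with a formic acid/MeCN gradient. Mean ± SD (n = 4), fitted to a two-compartment PK model.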

[3] = Tmax in Swiss Webster mouse brain at 40 mg/kg, ip by LC-MS/MS analysis; type: ADME, organism-based; how it was run: as §1
Histone deacetylase 2 [4] = target: T1, Histone deacetylase 2 (Homo sapiens, UniProt Q92769); experiment: Inhibition of recombinant human full-length HDAC2 incubated for 10 mins by Glo-luminescence assay
How it was run: (§2)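 Compounds were serially diluted and incubated with enzyme for 10 min. HDAC-Glo I/II substrate/developer was then added, and luminescence read after 40 min at 23 °C. IC50 from four-parameter fits from two independent titrations, mean ± SD.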

Histone deacetylase 2 [5] = target: T1, Histone deacetylase 2; experiment: Inhibition of recombinant human full-length HDAC2 preincubated for 20 mins with DTT followed by enzyme addition and measured after 10 mins by Glo-luminescence assay; how it was run: as §2
[6] = Drug uptake in BALB/c mouse blood at 40 mg/kg, ip measured upto 60 mins by mass spectroscopy analysis; type: ADME, organism-based; conditions: in vivo, 1 h
How it was run: (§3)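 BALB/c mice received 40 mg/kg i.p. Retro-orbital blood was collected under isoflurane, then liver and whole brain after CO2 euthanasia, at 10, 30 and 60 min. Acetonitrile extracts were spin-filtered with 4,5-diphenylimidazole as instrument standard and analysed by LC–MS/MS.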

DU-145 = experiment: Cytotoxicity against human DU-145 cells assessed as reduction in cell viability at 100 uM incubated for 48 hrs by MTT assay; type: functional
How it was run: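 DU145 cells in DMEM with 10% FBS were seeded at 14 000 cells/well and allowed to adhere for 24 h. Test agents were diluted from 10 mM DMSO stocks (100, 50, 25 µM; 10, 5, 1.25 nM) and applied in triplicate for 48 h at 37 °C, 5% CO2, with DMSO as vehicle. Read-out was 250 µg/mL MTT for 4 h, DMSO solubilization, and A570 with 690 nm reference. Values normalized to DMSO.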

Histone deacetylase 1 = Histone deacetylase 1 (Homo sapiens, UniProt Q13547); experiment: Inhibition of HDAC1 in human DU-145 cells assessed as increase in histone H3 acetylation after 24 hrs by immunofluorescence microscopy; type: cell-based
[7] = AUC in Swiss Webster mouse liver at 40 mg/kg, ip by LC-MS/MS analysis; type: ADME, organism-based; design: dose 40 mg/kg; conditions: in vivo; how it was run: as §1
[8] = Tmax in Swiss Webster mouse liver at 40 mg/kg, ip by LC-MS/MS analysis; type: ADME, organism-based; how it was run: as §1
[9] = Cmax in Swiss Webster mouse blood at 40 mg/kg, ip by LC-MS/MS analysis; type: ADME, organism-based; design: route intraperitoneal, dose 40 mg/kg; conditions: in vivo; how it was run: as §1
[10] = Elimination rate in Swiss Webster mouse blood at 40 mg/kg, ip by LC-MS/MS analysis; type: ADME, organism-based; how it was run: as §1
[11] = Drug uptake in BALB/c mouse brain at 40 mg/kg, ip measured upto 60 mins by mass spectroscopy analysis; type: ADME, organism-based; conditions: in vivo, 1 h; how it was run: as §3
[12] = target: T2, Protein deacetylase HDAC6 (Homo sapiens, UniProt Q9UBN7); experiment: Inhibition of HDAC6 in human DU-145 cells assessed as increase in histone H3 acetylation after 24 hrs by immunofluorescence microscopy; type: cell-based
T2 sequence (Q9UBN7 whole entry): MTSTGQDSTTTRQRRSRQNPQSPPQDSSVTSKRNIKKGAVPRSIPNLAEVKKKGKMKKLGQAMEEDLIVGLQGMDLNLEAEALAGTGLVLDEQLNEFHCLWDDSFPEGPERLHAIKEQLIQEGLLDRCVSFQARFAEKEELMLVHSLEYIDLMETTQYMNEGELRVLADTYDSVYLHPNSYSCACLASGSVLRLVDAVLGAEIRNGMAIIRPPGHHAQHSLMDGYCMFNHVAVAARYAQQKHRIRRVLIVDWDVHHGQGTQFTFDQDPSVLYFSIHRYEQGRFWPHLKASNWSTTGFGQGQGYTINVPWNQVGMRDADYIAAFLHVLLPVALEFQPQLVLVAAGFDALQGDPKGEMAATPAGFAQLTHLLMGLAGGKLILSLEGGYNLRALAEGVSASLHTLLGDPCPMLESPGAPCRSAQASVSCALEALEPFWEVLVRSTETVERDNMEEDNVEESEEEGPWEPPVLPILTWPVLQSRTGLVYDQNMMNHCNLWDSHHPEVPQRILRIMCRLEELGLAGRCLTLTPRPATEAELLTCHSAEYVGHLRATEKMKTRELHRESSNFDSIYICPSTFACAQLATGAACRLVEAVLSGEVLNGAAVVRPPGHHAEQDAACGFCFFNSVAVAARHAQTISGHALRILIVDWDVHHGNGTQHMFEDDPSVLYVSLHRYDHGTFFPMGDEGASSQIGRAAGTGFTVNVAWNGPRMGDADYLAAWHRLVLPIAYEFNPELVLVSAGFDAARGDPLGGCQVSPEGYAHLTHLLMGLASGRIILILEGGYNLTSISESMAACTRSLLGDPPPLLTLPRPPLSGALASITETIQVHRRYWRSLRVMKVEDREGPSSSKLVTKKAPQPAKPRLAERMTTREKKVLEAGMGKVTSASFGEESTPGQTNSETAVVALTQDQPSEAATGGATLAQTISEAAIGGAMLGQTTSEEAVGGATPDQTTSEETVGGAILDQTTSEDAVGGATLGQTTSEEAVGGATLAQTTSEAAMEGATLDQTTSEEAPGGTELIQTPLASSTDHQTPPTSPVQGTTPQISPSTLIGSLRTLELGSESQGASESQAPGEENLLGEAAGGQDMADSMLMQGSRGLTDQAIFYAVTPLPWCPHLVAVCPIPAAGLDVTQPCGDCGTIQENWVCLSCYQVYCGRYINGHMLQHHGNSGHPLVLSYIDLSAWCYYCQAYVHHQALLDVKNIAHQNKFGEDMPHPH

Histone deacetylase 3 = Histone deacetylase 3 (Homo sapiens, UniProt O15379); experiment: Inhibition of HDAC3 in human DU-145 cells assessed as increase in histone H3 acetylation after 24 hrs by immunofluorescence microscopy; type: cell-based
[13] = Elimination rate in Swiss Webster mouse liver at 40 mg/kg, ip by LC-MS/MS analysis; type: ADME, organism-based; how it was run: as §1
[14] = Cmax in Swiss Webster mouse brain at 40 mg/kg, ip by LC-MS/MS analysis; type: ADME, organism-based; design: route intraperitoneal, dose 40 mg/kg; how it was run: as §1

T1 sequence (Q92769 whole entry): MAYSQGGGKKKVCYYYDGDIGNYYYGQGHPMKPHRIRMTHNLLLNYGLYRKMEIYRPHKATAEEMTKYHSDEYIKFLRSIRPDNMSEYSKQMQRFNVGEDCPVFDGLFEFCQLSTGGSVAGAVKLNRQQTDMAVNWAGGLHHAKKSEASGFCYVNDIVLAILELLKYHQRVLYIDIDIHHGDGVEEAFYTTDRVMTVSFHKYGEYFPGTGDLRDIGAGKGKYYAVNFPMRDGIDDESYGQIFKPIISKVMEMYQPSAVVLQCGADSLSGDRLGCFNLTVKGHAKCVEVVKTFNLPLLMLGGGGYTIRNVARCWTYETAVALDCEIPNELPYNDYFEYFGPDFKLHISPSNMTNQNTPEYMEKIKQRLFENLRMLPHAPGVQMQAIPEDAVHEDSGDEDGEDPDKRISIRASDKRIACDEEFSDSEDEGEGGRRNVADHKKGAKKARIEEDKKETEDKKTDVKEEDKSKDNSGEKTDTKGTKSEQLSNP
Histone deacetylase 1, sequence (Q13547 whole entry): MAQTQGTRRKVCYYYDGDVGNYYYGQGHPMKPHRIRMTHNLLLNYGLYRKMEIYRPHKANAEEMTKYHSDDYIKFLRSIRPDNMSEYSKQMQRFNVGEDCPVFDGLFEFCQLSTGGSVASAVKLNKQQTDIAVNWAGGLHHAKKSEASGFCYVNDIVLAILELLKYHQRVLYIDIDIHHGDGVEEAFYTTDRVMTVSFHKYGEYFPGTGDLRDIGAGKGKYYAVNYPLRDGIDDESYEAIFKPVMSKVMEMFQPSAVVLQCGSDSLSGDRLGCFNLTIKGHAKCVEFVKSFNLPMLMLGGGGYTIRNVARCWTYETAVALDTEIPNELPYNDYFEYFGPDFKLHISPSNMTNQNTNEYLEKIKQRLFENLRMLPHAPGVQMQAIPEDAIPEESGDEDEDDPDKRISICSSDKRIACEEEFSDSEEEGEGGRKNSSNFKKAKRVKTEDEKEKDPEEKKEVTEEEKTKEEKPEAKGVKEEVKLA
Histone deacetylase 3, sequence (O15379 whole entry): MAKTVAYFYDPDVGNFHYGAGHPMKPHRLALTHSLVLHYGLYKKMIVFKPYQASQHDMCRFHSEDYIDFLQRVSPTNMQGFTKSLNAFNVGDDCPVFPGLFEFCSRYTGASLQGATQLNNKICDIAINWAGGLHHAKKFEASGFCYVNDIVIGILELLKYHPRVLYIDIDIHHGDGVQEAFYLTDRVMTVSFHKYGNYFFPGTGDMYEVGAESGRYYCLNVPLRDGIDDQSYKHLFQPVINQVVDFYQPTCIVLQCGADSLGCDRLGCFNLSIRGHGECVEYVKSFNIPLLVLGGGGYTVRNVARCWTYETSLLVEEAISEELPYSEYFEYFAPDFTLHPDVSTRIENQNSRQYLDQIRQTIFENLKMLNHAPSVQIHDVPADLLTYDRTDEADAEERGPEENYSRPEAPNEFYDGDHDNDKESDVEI

With CC(C)(C)OC(=O)CC(O)/C=C/CCSSCC/C=C/C(O)CC(=O)OC(C)(C)C (configuration not stated) the Drug uptake [1] was “Active”, the t1/2 [2] was 13.4 min and the Tmax [3] was 10 min. For the same molecule, the IC50 (Histone deacetylase 2 [4]) was 100 µM, the IC50 (Histone deacetylase 2 [5]) was 10 µM and the Drug uptake [6] was “Active”. It also gave an inhibition at 100 µM (DU-145) of 80%, an IC50 (Histone deacetylase 1) of 8.7 µM and an AUC [7] of 31091 ng·min/g. It also gave a Tmax [8] of 10 min, a Cmax [9] of 131.2 ng/mL and a k el [10] of 0.000367 s⁻¹. The Drug uptake [11] was “Active”, the IC50 [12] was 12 µM and the IC50 (Histone deacetylase 3) was 8 µM. It also gave a k el [13] of 0.000283 s⁻¹ and a Cmax [14] of 82.5 ng/g.
